Results from article PMC9521027 (ACS Omega, 2022).
Residue numbers refer to the chain shown, from its start.

Columns and labels:
URAT1 K393H mutant = target: T1, URAT1 K393H mutant (Homo sapiens, UniProt Q96S37, K393H); assay: 14C-uric acid uptake assay in transfected HEK293 cells; type: cell-based; details: K393H, HEK293 cells
T1 sequence (Q96S37 1-553 K393H): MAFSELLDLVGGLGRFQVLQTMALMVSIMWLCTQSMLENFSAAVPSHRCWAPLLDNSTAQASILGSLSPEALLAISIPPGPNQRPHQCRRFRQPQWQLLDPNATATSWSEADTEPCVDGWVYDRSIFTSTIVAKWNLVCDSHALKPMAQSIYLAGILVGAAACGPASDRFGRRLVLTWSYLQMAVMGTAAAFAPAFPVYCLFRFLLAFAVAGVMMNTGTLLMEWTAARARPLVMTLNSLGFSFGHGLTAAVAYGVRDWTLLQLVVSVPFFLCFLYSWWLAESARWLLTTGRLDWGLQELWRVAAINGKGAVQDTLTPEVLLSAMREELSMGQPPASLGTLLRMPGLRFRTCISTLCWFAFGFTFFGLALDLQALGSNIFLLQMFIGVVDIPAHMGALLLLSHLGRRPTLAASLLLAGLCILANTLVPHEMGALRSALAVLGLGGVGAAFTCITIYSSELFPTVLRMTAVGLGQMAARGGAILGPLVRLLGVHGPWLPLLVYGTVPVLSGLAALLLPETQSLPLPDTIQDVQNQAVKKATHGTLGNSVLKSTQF

URAT1 K393D mutant [1] = target: T2, URAT1 K393D mutant (Homo sapiens, UniProt Q96S37, K393D); assay: as above; type: cell-based; details: K393D, HEK293 cells
T2 sequence (Q96S37 1-553 K393D): T1 sequence (Q96S37 1-553 K393H) with H393D

URAT1 K393E mutant [2] = target: T3, URAT1 K393E mutant (Homo sapiens, UniProt Q96S37, K393E); assay: as above; type: cell-based; details: K393E, HEK293 cells
T3 sequence (Q96S37 1-553 K393E): T1 sequence (Q96S37 1-553 K393H) with H393E

URAT1 K393A mutant = target: T4, URAT1 K393A mutant (Homo sapiens, UniProt Q96S37, K393A); assay: 14C-uric acid binding assay with membrane protein; details: 2.5 μg membrane protein, 25 μM 14C-uric acid, 30 min
T4 sequence (Q96S37 1-553 K393A): T1 sequence (Q96S37 1-553 K393H) with H393A
In short: (§1)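 Membranes came from HEK293 cells transiently transfected (Lipofectamine 3000) with sequence-confirmed site-directed K393 mutant hURAT1 plasmids; control membranes came from cells transfected with pECFP empty vector. Cells were harvested in ice-cold 25 mM HEPES pH 7.3 with 125 mM sodium gluconate, and membranes were extracted with a kit. Protein was incubated at room temperature, then rapid-filtered, washed with ice-cold DPBS, dissolved in 0.1 M NaOH and scintillation-counted. n = 3, mean ± SD.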

URAT1 K393D mutant [3] = target: T2, URAT1 K393D mutant; assay: 14C-uric acid binding assay with membrane protein; details: 2.5 μg membrane protein, 25 μM 14C-uric acid, 30 min
In short: as §1

URAT1 K393E mutant [4] = target: T3, URAT1 K393E mutant; assay: 14C-uric acid binding assay with membrane protein; details: 2.5 μg membrane protein, 25 μM 14C-uric acid, 30 min
In short: as §1

`O=c1[nH]c(=O)c2[nH]c(=O)[nH]c2[nH]1` [uric acid] was tested, and the “14C-uric acid transport capacity compared with WT” value (URAT1 K393H mutant) was “slightly reduced”, the “14C-urate transport capacity lost compared with WT” value (URAT1 K393D mutant [1]) was 70–80% and the “14C-urate transport capacity lost compared with WT” value (URAT1 K393E mutant [2]) was 70–80%. For the same molecule, the “14C-uric acid binding compared with WT” value (URAT1 K393A mutant) was “significant loss”, the “14C-uric acid binding compared with WT” value (URAT1 K393D mutant [3]) was “significant loss” and the “14C-uric acid binding compared with WT” value (URAT1 K393E mutant [4]) was “significant loss”.
